Results gathered from unrelated publications.
Lines come from different studies, so protocols differ. Converted amounts (≈) assume the structure as drawn.

| Structure (SMILES) | organism | assay | system | setting | quantity | value |
| --- | --- | --- | --- | --- | --- | --- |
| Cl.Oc1ccc(-c2nc(-c3ccc(Oc4ccc5c(c4)CNCC5)cc3)no2)cc1 | Enterococcus faecium | microbial growth, broth dilution |  | 24 h | MIC | 4 µg/mL |
| C#CCCCCCCCCCCCC(O)CC(O)CO (stereo not drawn) | Mycobacterium intracellulare | microbial growth, resazurin | ATCC23068 |  | IC50 | > 200 µg/mL |
| NS(=O)(=O)c1ccc(N/N=C2\C(=O)Nc3ccc4ncccc4c32)cc1 | Trypanosoma brucei | parasite growth |  |  | EC50 | 79.4 nM |
| CCN(Cc1cnc2nc(N)nc(N)c2n1)c1ccc(C(=O)N2CCC(C(=O)OC)CC2)cc1 | Trypanosoma brucei | parasite growth, resazurin |  | 10 µM, 72 h | inhibition | 31% |
| CC(C)Oc1c(NC(=O)c2ccc(NC(=O)c3ccc(NC(=O)[C@H](CC(N)=O)NC(=O)c4ccc(NC(=O)c5ccc(C#N)cn5)cc4)cc3)c(OC(C)C)c2O)ccc(C(=O)O)c1O | Citrobacter freundii | microbial growth | DSM30039 |  | MIC | 0.5 µg/mL (≈ 0.564 µM) |
| CCCCCCCCCC(=O)N[C@@H](Cc1c[nH]c2ccccc12)C(=O)N[C@H](CC(N)=O)C(=O)N[C@@H](CC(=O)O)C(=O)N[C@@H]1C(=O)NCC(=O)N[C@@H](CCCN)C(=O)N[C@@H](CC(=O)O)C(=O)N[C@H](C)C(=O)N[C@@H](CC(=O)O)C(=O)NCC(=O)N[C@H](CO)C(=O)N[C@@H]([C@H](C)CC(=O)O)C(=O)N[C@@H](CC(=O)c2ccccc2N)C(=O)O[C@@H]1C | Enterococcus faecium | microbial growth, broth dilution |  | 24 h | MIC | 2 µg/mL (≈ 1.23 µM) |
| NS(=O)(=O)c1ccc(NC=C2C(=O)Nc3ccc4ncsc4c32)cc1 | Trypanosoma brucei | parasite growth |  |  | EC50 | 12600 nM |
| CNC(=O)c1cc(Oc2ccc(NC(=O)Nc3ccc(Cl)c(C(F)(F)F)c3)cc2)ccn1 | Plasmodium berghei | parasite growth, luciferase | human | liver stage | IC50 | 1400 nM |
| COc1ncccc1CNc1cccc(-n2c(/C=C/c3ccc(C#N)cc3)nc3ccccc3c2=O)c1 | Enterococcus faecium | microbial growth, broth dilution | NCTC7171 |  | MIC | > 128 µg/mL |
| O=C(O)c1cn(C2CC2)c2cc(N3CCNCC3)c(F)cc2c1=O | Mycobacterium intracellulare | microbial killing | ATCC23068 |  | MBC | 3 µM (≈ 0.994 µg/mL) |
| C=CCCCCCCCCCCCC(O)CC(O)CO (stereo not drawn) | Candida albicans | microbial growth, broth dilution | ATCC90028 |  | IC50 | > 200 µg/mL |
| C[C@@H]1[C@H](O)[C@@H](C)/C=C/C=C/C=C/C=C/C=C/C=C/C=C/[C@H](O[C@@H]2O[C@H](C)[C@@H](O)[C@H](N)[C@@H]2O)C[C@@H]2O[C@](O)(C[C@@H](O)C[C@@H](O)[C@H](O)CC[C@@H](O)C[C@@H](O)CC(=O)O[C@H]1C)C[C@H](O)[C@H]2C(=O)O | Candida albicans | microbial killing | ATCC90028 |  | MFC | 1.25 µg/mL (≈ 1.35 µM) |
| CCn1c(-c2nonc2N)nc2c(C#CC(C)(C)O)ncc(OC3CCNCC3)c21 | Plasmodium berghei | parasite growth, luciferase | human | liver stage | IC50 | 7300 nM |
| COC(=O)Cc1ccc(/C=C/c2nc3ccccc3c(=O)n2-c2cccc(C(=O)O)c2)cc1 | Enterococcus faecium | microbial growth, broth dilution | NCTC7171 |  | MIC | > 128 µg/mL |
| CS(=O)(=O)CCNCc1ccc(-c2ccc3ncnc(Nc4ccc(OCc5cccc(C(F)(F)F)c5)cc4)c3c2)o1 | Trypanosoma brucei | parasite growth |  |  | EC50 | 2000 nM |
| N#Cc1ccc(/C=C/c2nc3ccncc3c(=O)n2-c2cccc(C(=O)O)c2)cc1 | Enterococcus faecium | microbial growth, broth dilution | NCTC7171 |  | MIC | > 128 µg/mL |
| CCCCCCCCCCCCCC(O)CC(O)CO (stereo not drawn) | Candida albicans | microbial growth, broth dilution | ATCC90028 |  | IC50 | > 200 µg/mL |
| COc1cc2c(cc1Nc1nc(Nc3cccc(F)c3C(N)=O)c3cc[nH]c3n1)N(C(=O)CN1CCN(C(C)C)CC1)CC2 | Trypanosoma brucei | parasite growth |  |  | EC50 | 200 nM |

| Structure (SMILES) | organism | assay | system | setting | quantity | value |
| --- | --- | --- | --- | --- | --- | --- |
| CNCCc1ccc(Oc2ccc(-c3noc(-c4ccc(O)cc4)n3)cc2)cc1.Cl | Enterococcus faecium | microbial growth, broth dilution |  | 24 h | MIC | 4 µg/mL |
| COC(=O)Nc1cccc(-n2c(/C=C/c3ccc(C#N)cc3)nc3ccccc3c2=O)c1 | Enterococcus faecium | microbial growth, broth dilution | NCTC7171 |  | MIC | > 128 µg/mL |
| CC(C)=Cc1cccc2c1C(=NNc1ccc(S(N)(=O)=O)cc1)C(=O)N2 | Trypanosoma brucei | parasite growth |  |  | EC50 | 31.6 nM |
| Cl.NCCc1ccccc1Oc1ccc(-c2noc(-c3ccc(O)cc3)n2)cc1 | Enterococcus faecium | microbial growth, broth dilution |  | 24 h | MIC | 8 µg/mL |
| CN1CCC(n2cnc(-c3ccc(F)cc3)c2-c2ccnc(Nc3ccccc3)n2)CC1 | Trypanosoma brucei | parasite growth |  |  | EC50 | 501 nM |
| O=C(O)c1ccc(-c2c[nH]c3ncc(-c4ccccc4)cc23)cc1C1CCCC1 | Plasmodium berghei | parasite growth, luciferase | human | liver stage | IC50 | 1200 nM |
| N#Cc1ccc(/C=C/c2nc3ccccc3c(=O)n2-c2cccc(C(=O)NCCC(=O)O)c2)cc1 | Enterococcus faecium | microbial growth, broth dilution | NCTC7171 |  | MIC | > 128 µg/mL |
| COc1cc2ncn(-c3cc(O[C@H](C)c4ccccc4Cl)c(C(N)=O)s3)c2cc1OC | Plasmodium berghei | parasite growth, luciferase | human | liver stage | IC50 | 7000 nM |
| O=C(Nc1ccccc1-c1ccc(F)c(F)c1)c1nccnc1C(F)(F)F | Alternaria brassicicola | microbial growth |  |  | EC50 | 0.057 µg/mL |
| Cl.Oc1cccc2c1[nH]c1c(C3=CC4(O)CC/C=C\CCCCN5CCC3C3(CC6/C=C\CCCCN6C43)C5)nccc12 (single isomer, unassigned; (+)) | Mycobacterium intracellulare | microbial growth, resazurin | ATCC23068 |  | IC50 | 0.22 µg/mL |
| CS(=O)(=O)c1ccc(/C=C/c2nc3ccccc3c(=O)n2-c2cccc(C(=O)O)c2)cc1 | Enterococcus faecium | microbial growth, broth dilution | NCTC7171 |  | MIC | > 128 µg/mL |
| CC(CN)c1ccc(Oc2ccc(-c3noc(-c4ccc(O)cc4)n3)cc2)cc1.Cl (racemic) | Enterococcus faecium | microbial growth, broth dilution |  | 24 h | MIC | 4 µg/mL |
| CC(=O)NCc1cccc(-n2c(/C=C/c3ccc(C#N)cc3)nc3ccccc3c2=O)c1 | Enterococcus faecium | microbial growth, broth dilution | NCTC7171 |  | MIC | > 128 µg/mL |
| NS(=O)(=O)c1ccc(N/N=C2\C(=O)Nc3ccc(Cl)cc32)cc1 | Trypanosoma brucei | parasite growth |  |  | EC50 | 1580 nM |
| COc1ccc(-c2nn3ncccc3c2-c2ccnc(Nc3ccc4c(c3)OCCO4)n2)cc1 | Plasmodium berghei | parasite growth, luciferase | human | liver stage | IC50 | 3500 nM |
| CN(c1ccc(NC(=O)Nc2c(Cl)cccc2Cl)cc1)c1ccnc(Nc2cccc(CS(C)(=O)=O)c2)n1 | Trypanosoma brucei | parasite growth |  |  | EC50 | 7940 nM |
| C[N+](C)(C)CCc1ccc(Oc2ccc(-c3noc(-c4ccc(O)cc4)n3)cc2)cc1.[I-] | Enterococcus faecium | microbial growth, broth dilution |  | 24 h | MIC | 8 µg/mL |
| NC(=O)c1cccc(-n2c(/C=C/c3ccc(Cl)cc3)nc3ccncc3c2=O)c1 | Enterococcus faecium | microbial growth, broth dilution | NCTC7171 |  | MIC | > 128 µg/mL |
